Read-outs that look alike come from different tables or passages of the source.
Assays:
[1] = test system: RNA containing a single 2 × 2 CU/UC internal loop, r(5′-GACAGCCUGCUGUC-3′); assay: NMR spectroscopy; type: binding; details: for shifts of RNA H6 and H8 proton resonances in 1D NMR: RNA with one 2×2 CU/UC internal loop; for binding to the RNA by waterLOGSY spectra: positive phase signals in the presence of RNA, 20:1 compound:RNA
Summary of the method: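 1D spectra were run on 100 μM RNA in D2O with compound titrated at 0.5–2.0 molar ratios. WaterLOGSY used 300 μM compound alone or with 15 μM RNA in H2O/5% D2O, phased so non-binders give negative NOEs. All spectra at 25 °C.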

[2] = test system: IR exon 11 splicing; type: cell-based; details: DM2 patient-derived fibroblasts; for rescue of IR exon 11 splicing (percent rescue): 1 μM
Summary of the method: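 DM2 patient-derived fibroblasts were treated at ~40% confluency in 6-well plates for 48 h. About 1 μg of total RNA was reverse transcribed. PCR ran 35 cycles (95/58/72 °C), and products were resolved on a 2% agarose gel, stained with ethidium bromide and quantified. Percent rescue = (untreated DM2 exclusion − treated exclusion)/(untreated DM2 exclusion − untreated WT exclusion) × 100.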

[3] = test system: r(CCUG)12–MBNL1 complex; assay: TR-FRET assay measuring disruption of a preformed r; type: biochemical; details: read-out: IC50 for disrupting the r(CCUG)12–MBNL1 complex, in vitro
Summary of the method: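 5′-Biotinylated r(CCUG)12 was folded at 60 °C for 5 min in 20 mM HEPES pH 7.5 with KCl and NaCl. It was then brought into assay buffer with 2 mM MgCl2, 2 mM CaCl2, 5 mM DTT, 0.1% BSA and 0.5% Tween-20. MBNL1-His6 was added (final 60 nM protein, 80 nM RNA) for 15 min, then varying compound concentrations for 15 min. Streptavidin-XL665 (40 nM) and anti-His6-Tb (0.44 ng/μL) were added for 30 min at room temperature. The F545/F665 ratio, with excitation at 345 nm, was fitted to a Hill equation.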

[4] = test system: DM2 patient-derived fibroblasts; assay: Cell viability; type: cell-based; details: 5 μM, 48 h
Summary of the method: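 Cells were treated in 96-well plates for 48 h. CellTiter-Glo reagent was added, plates sat 10 min at room temperature, and luminescence was read. n = 6 replicates in one independent experiment.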

[5] = biological target: base-paired RNA that does not contain internal loops; assay: Microscale thermophoresis; type: binding; details: read-out: Kd for base pair control RNA; MST
Summary of the method: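 Cy5-labelled base-paired control RNA, GCG(CCUG)7(GCAG)5CGC, was used at 5 nM in 8 mM Na2HPO4 pH 7.0, 185 mM NaCl and 1 mM EDTA, folded at 60 °C for 5 min. It was mixed with 1:1 serial compound dilutions (0.05% Tween-20 final) and held 30 min at room temperature. MST settings: 80% power, 30 s laser-on. Kd came from a quadratic fit, averaged over two independent experiments.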

[6] = test system: r(CCUG)exp–MBNL1 nuclear foci; type: cell-based; details: 5 μM, DM2 patient-derived fibroblasts; untreated 7 ± 1
[7] = test system: MAP4K4 exon 22a splicing; assay: MAP4K4 exon 22a splicing; type: cell-based; details: NOVA-dependent splicing event
[8] = test system: CNBP intron 1; assay: CNBP intron 1 abundance by RT-qPCR in DM2 patient-derived fibroblasts; type: cell-based; details: doses of 5 and 1 μM
Summary of the method: (§1)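 DM2 patient-derived fibroblasts were grown in DMEM/high glucose with 20% FBS at 37 °C and 5% CO2. Cells in 6-well plates were treated in growth medium at 40% confluency for 48 h. About 1 μg of total RNA was reverse transcribed, then run in SYBR Green qPCR. Abundance was normalized to GAPDH across 2 independent experiments.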

[9] = test system: CNBP mature mRNA; assay: CNBP mature mRNA levels by RT-qPCR in DM2 patient-derived fibroblasts; type: cell-based
Summary of the method: as §1

[10] = test system: CNBP intron 1; assay: CNBP intron 1 levels in wild-type fibroblasts; type: cell-based
Summary of the method: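 Wild-type donor fibroblasts (GM07492) were grown in MEM with 10% FBS and Glutagro at 37 °C and 5% CO2. Cells were treated at 40% confluency for 48 h. About 1 μg of total RNA was reverse transcribed and run in SYBR Green qPCR. Relative abundance was normalized to GAPDH.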

[11] = test system: IR exon 11 inclusion; assay: IR exon 11 inclusion in wild-type fibroblasts; type: cell-based
Summary of the method: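 Wild-type donor fibroblasts (GM07492) were grown in MEM with 10% FBS and treated at ~40% confluency for 48 h. About 1 μg of total RNA was reverse transcribed. PCR ran 35 cycles (95 °C 30 s, 58 °C 30 s, 72 °C 1 min). Products were separated on a 2% agarose gel, stained with ethidium bromide, and percent exon 11 exclusion was quantified by densitometry.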

**Q.** What does the source list for `COc1ccc(Nc2nc(NCCCO)c3ccccc3n2)cc1` [compound 3]?
**A.** shifts of RNA H6 and H8 proton resonances in 1D NMR [1]: Significant shifts in resonances; binding to the RNA by waterLOGSY spectra [1]: bound to the RNA

**Q.** What does the source list for `CN(C)c1ccc(Nc2nc(NCCCO)c3ccccc3n2)cc1` [compound 4]?
**A.** shifts of RNA H6 and H8 proton resonances in 1D NMR [1]: Significant shifts in resonances; binding to the RNA by waterLOGSY spectra [1]: bound to the RNA

**Q.** What does the source list for `CC(=O)Nc1ccc(Nc2nc(NCC3CCCO3)c3ccccc3n2)cc1` (centres unmarked) [compound 5]?
**A.** shifts of RNA H6 and H8 proton resonances in 1D NMR [1]: Significant shifts in resonances; binding to the RNA by waterLOGSY spectra [1]: bound to the RNA

**Q.** With `OCCCNc1nc(Nc2ccc3c(c2)OCCO3)nc2ccccc12` [compound 7, 3-((2-((2,3-dihydrobenzo[b][1,4]dioxin-6-yl)amino)quinazolin-4-yl)amino)propan-1-ol] as the compound, how does the “shifts of RNA H6 and H8 proton resonances in 1D NMR” value [1] read?
**A.** Its value is “Significant shifts in resonances”.

**Q.** And the “binding to the RNA by waterLOGSY spectra” value [1]?
**A.** The value was “bound to the RNA”.

**Q.** What about the “rescue of IR exon 11 splicing (percent rescue)” value ([2]; 48 h) of the same compound?
**A.** The value was 12 ± 5%.

**Q.** With `Cc1ccc2nc(Nc3ccc4c(c3)OCCO4)nc(NCCCO)c2c1` [compound 58, 3-((2-((2,3-dihydrobenzo[b][1,4]dioxin-6-yl)amino)-6-methylquinazolin-4-yl)amino)propan-1-ol] as the compound, how does the IC50 [3] read?
**A.** Its IC50 is 12.7 ± 0.2 µM.

**Q.** What does the source list for `Cc1ccc2nc(Nc3ccc4nc(C)sc4c3)nc(NCCCO)c2c1` [compound 63, 3-((6-methyl-2-((2-methylbenzo[d]thiazol-6-yl)amino)quinazolin-4-yl)amino)propan-1-ol]?
**A.** IC50 [3]: 2.2 ± 0.5 µM; toxicity in DM2 patient-derived fibroblasts [4]: no toxicity; rescue of IR exon 11 splicing (percent rescue) ([2]; 48 h): 33 ± 5%; rescue of IR exon 11 splicing ([2]; 5 μM, 48 h): significantly improved IR splicing; Kd [5]: > 20 µM; number of r(CCUG)exp–MBNL1 nuclear foci per cell [6]: 5 ± 0.5; effect on MAP4K4 exon 22a splicing [7]: did not affect; abundance of CNBP intron 1 [8]: significantly reduced; levels of CNBP mature mRNA [9]: did not affect; effects on CNBP intron 1 levels [10]: no effects were observed; effect on IR exon 11 inclusion [11]: did not affect

**Q.** For `Cc1ccc2nc(Nc3ccc4nc(NC5CCN(Cc6ccccc6)CC5)sc4c3)nc(NCCCO)c2c1` [compound 71, 3-((2-((2-((1-benzylpiperidin-4-yl)amino)benzo[d]thiazol-6-yl)amino)-6-methylquinazolin-4-yl)amino)propan-1-ol], which IC50 [3] is on record?
**A.** Its IC50 is under 5 µM.

**Q.** How did the IC50 [3] turn out when `Cc1ccc2nc(Nc3ccc4nc(N5CCOCC5)sc4c3)nc(NCCCO)c2c1` [compound 72, 3-((6-methyl-2-((2-morpholinobenzo[d]thiazol-6-yl)amino)quinazolin-4-yl)amino)propan-1-ol] was run?
**A.** The IC50 was under 5 µM.

**Q.** Which IC50 [3] does the source give for `Cc1ccc2nc(Nc3ccc4nc(NCC(C)C)sc4c3)nc(NCCCO)c2c1` [compound 73, 3-((2-((2-(isobutylamino)benzo[d]thiazol-6-yl)amino)-6-methylquinazolin-4-yl)amino)propan-1-ol] here?
**A.** The IC50 was under 5 µM.

**Q.** With `Cc1ccc2nc(Nc3ccc4nc(NCCN5CCOCC5)sc4c3)nc(NCCCO)c2c1` [compound 74, 3-((6-methyl-2-((2-((2-morpholinoethyl)amino)benzo[d]thiazol-6-yl)amino)quinazolin-4-yl)amino)propan-1-ol] as the compound, how does the IC50 [3] read?
**A.** Its IC50 is under 5 µM.

**Q.** How did the IC50 [3] turn out when `Cc1ccc2nc(Nc3ccc4nc(NCC(C)(C)O)sc4c3)nc(NCCCO)c2c1` [compound 78, 3-((2-((2-((2-hydroxy-2-methylpropyl)amino)benzo[d]thiazol-6-yl)amino)-6-methylquinazolin-4-yl)amino)propan-1-ol] was run?
**A.** The IC50 was under 5 µM.

**Q.** What about the “toxicity in DM2 patient-derived fibroblasts” value [4] of the same compound?
**A.** Its value is “no toxicity”.

**Q.** What about the “rescue of IR exon 11 splicing” value ([2]; 5 μM, 48 h) of the same compound?
**A.** Its value is “significantly improved IR splicing”.

**Q.** Which IC50 [3] does the source give for `Cc1ccc2nc(Nc3ccc4nc(NCCN(C)C)sc4c3)nc(NCCCO)c2c1` [compound 79, 3-((2-((2-((2-(dimethylamino)ethyl)amino)benzo[d]thiazol-6-yl)amino)-6-methylquinazolin-4-yl)amino)propan-1-ol] here?
**A.** Its IC50 is under 5 µM.

**Q.** And the “toxicity in DM2 patient-derived fibroblasts” value [4]?
**A.** Its value is “no toxicity”.

**Q.** What about the “rescue of IR exon 11 splicing” value ([2]; any concentration studied) of the same compound?
**A.** The value was “did not significantly rescue splicing”.

**Q.** Which IC50 [3] does the source give for `Cc1ccc2nc(Nc3ccc4nc(N5CCN(C)CC5)sc4c3)nc(NCCCO)c2c1` [compound 82, 3-((6-methyl-2-((2-(4-methylpiperazin-1-yl)benzo[d]thiazol-6-yl)amino)quinazolin-4-yl)amino)propan-1-ol] here?
**A.** Its IC50 is under 5 µM.
